Bioassay records: PubChem BioAssay, The Scripps Research Institute Molecular Screening Center
This is a sample that favours compounds with a hit; in the whole collection about 4.7% have one here.
AHR activator – human AHR activation; P35869; AHR-responsive luciferase reporter cells, luminescence; activation, % at 5 µM; actives 2.5% (n = 320,000); in the data active means activation above about 47%;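 further: 0% = vehicle wells and 100% = reference agonist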
m5-HT2A agonist – agonists of mouse serotonin 5-HT2A receptor (HTR2A); CHO-K1 mHTR2A beta-arrestin complementation, luminescence; percent of 30 µM serotonin response; actives 0.66% (n = 360,000); activation, % at 7.6 µM; P35363; AID 624169;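 active means activation above a run cutoff, the mean activation of all tested compounds plus 3 SD, cut at about 14% in these data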;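 further: 0% = plate median of compound wells and 100% = 30 µM serotonin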
FXN GAA850 act – increases GAA850 frataxin promoter reporter activity; actives 0.56% (n = 360,000); AID 540364; activation, % at 6 µM; HEK293 lucGAA850 FXN promoter luciferase reporter, 24 h; percent of 10 µM SAHA response;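 active means activation above the average of all compounds screened plus 3 SD, cutoff fixed separately per campaign, cut at about 7.5% in these data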;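 further: 0% = DMSO wells and 100% = 10 µM SAHA wells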
MC4R antagonist – human MC4R antagonism in cAMP assay. P32245. MC4R-expressing cells, MTII-stimulated cAMP, LANCE TR-FRET. inhibition, % at 6.5 µM. actives 0.48% (n = 360,000);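 active means inhibition above its plate's cutoff, the mean of tested wells on that plate plus 3 SD, cut at about 29% in these data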;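 further: 0% = Melanotan II alone and 100% = Melanotan II plus saturating MCL0020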
Target sequence (P32245 whole entry, looked up): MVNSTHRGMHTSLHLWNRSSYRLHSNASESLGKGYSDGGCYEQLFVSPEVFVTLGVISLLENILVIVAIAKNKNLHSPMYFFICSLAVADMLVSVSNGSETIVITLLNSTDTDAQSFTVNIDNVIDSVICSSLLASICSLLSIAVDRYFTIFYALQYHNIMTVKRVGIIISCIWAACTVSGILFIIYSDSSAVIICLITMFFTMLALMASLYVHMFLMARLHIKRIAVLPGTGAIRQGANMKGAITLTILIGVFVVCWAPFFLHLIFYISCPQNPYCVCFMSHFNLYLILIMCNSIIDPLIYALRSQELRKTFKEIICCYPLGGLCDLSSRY
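System: U2OS-MC4R stable cell line; Technique: Eu-cAMP/anti-cAMP TR-FRET, emission 671 nm; Repeats: single well per compound; Also added: Melanotan II; Dosing: one concentration, 6.5 µM nominal; Schedule: 30-min compound, 1-h challenge, 1-h detection, room temperature.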
MC4R barr agon – human MC4R agonism via beta-arrestin; P32245; U2OS MC4R beta-arrestin complementation, luminescence; percent of melanotan II response, DMSO zero; activation, % at 8.9 µM; actives 0.98% (n = 360,000);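 active means activation above a per-plate cutoff, the mean activation of sample wells on that plate plus 3 SD, cut at about 8% in these data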
MC4R barr ag – human MC4R beta-arrestin agonism confirmation | shares compounds with MC4R barr agon | U2OS MC4R beta-arrestin recruitment, luminescence; scaled DMSO 0%, Melanotan II 100% | activation, % at 8.9 µM | actives 31% (n = 2,400) | AID 602192;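 active means mean activation across replicates above the hit cutoff set in the earlier primary screen, cut at about 8% in these data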
MOR-DOR barr ag – activates mu-delta opioid heterodimer, MC4R agonist counter-screen; shares compounds with MC4R barr agon; AID 602194; activation, % at 9.2 µM; actives 5.8% (n = 2,400); U2OS PathHunter beta-arrestin, beta-gal luminescence; percent of deltorphin B response, DMSO zero;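 active means mean activation across replicates exceeds the hit threshold derived in the earlier primary screen, cut at about 18% in these data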;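 further: 100% = deltorphin B at 0.9 µM final and 0% = DMSO alone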
* = called active by the depositor; · = no result given.

SMILES	AHR activator	m5-HT2A agonist	FXN GAA850 act	MC4R antagonist	MC4R barr agon	MC4R barr ag	MOR-DOR barr ag
Cc1ccc(SCC(=O)NC(=O)Nc2ccc3c(c2)OCCO3)cc1C	-1.8	7.5	1.1	5.4	15.0*	5.2	5.0
COC(=O)c1cc(-c2ccc(Br)cc2)on1	-1.0	-0.7	1.9	14.4	-2.2	·	·
CC(C)NC(=O)Nc1nnc([C@@H]2C[C@H](O)[C@@H](CO)O2)s1	·	-3.1	-0.7	5.7	-2.6	·	·
Cc1ccc(CNC(=O)Cn2c(=O)c3sccc3n(Cc3ccc([N+](=O)[O-])cc3)c2=O)cc1	-2.2	1.6	0.0	15.3	14.2*	-3.1	3.4
CCCCC(CCc1ccccn1)C(=O)c1ccccc1 (stereo not drawn)	·	-5.3	3.0	1.8	-0.8	·	·
COc1ccccc1-c1cc(NC=O)c2ncc(-c3cccc(C(C)=O)c3)n2c1	·	1.9	-0.9	-43.0	9.9*	14.2*	3.6
COc1ccccc1Nc1nnc(SCC(=O)NC(=O)Nc2ccc3c(c2)OCCO3)s1	6.0	-0.5	1.2	5.4	17.4*	-0.8	3.2
Cc1cccc(OCc2nnc(SCC(=O)Nc3sc(C)c(C)c3C#N)n2C)c1	3.0	-2.1	-3.2	-1.6	16.6*	1.9	5.8
CCn1c(CC(=O)Nc2ccc(C)c(Cl)c2)nnc1SCCOc1ccc(OC)cc1	-0.9	-3.2	0.3	-4.8	10.7*	0.0	7.0
CN(C)CCNc1ccc(CO)c2sc3ccc(O)cc3c(=O)c12	·	-2.5	-4.4	-19.0	-1.2	·	·
CCCCC1(C)OC(=O)C(=Cc2c[nH]c3ccccc23)C(=O)O1 (stereo not drawn)	13.3	-1.5	-0.5	17.8	5.2	·	·
CCOC(=O)N1CCC(N2C(=O)c3ccc(C(=O)Nc4cccc(OC)c4)cc3C2=O)CC1	1.1	2.9	1.3	1.0	12.1*	1.9	4.3
COc1ccc(C2CC(c3ccc(Cl)cc3Cl)n3nc(N)nc3N2)cc1 (stereo not drawn)	11.2	0.9	1.3	4.8	15.1*	13.2*	6.7
O=C(NCCc1ccc(Cl)cc1)c1cc(-c2ccncc2)nc2ccccc12	5.8	-0.5	0.8	3.0	3.3	·	·
COc1ccc(OC)c(Nc2nc(-c3sc(N)nc3C)cs2)c1	46.2	-1.6	0.6	0.0	-0.6	·	·
O=C(OCN1C(=O)c2ccccc2C1=O)C1CCCCC1	0.9	-1.9	0.5	7.0	-0.4	·	·
CN(CC(=O)Nc1ccc(Cl)c(C(F)(F)F)c1)C(=O)Cn1cc([N+](=O)[O-])ccc1=O	1.0	-20.8	-1.9	5.1	-2.6	·	·
C=CCSc1nc2sc(-c3ccccc3)cc2c(=O)n1N	11.5	4.4	-1.1	2.9	18.5*	21.1*	20.8*
COc1cc2c(cc1NC(=O)Nc1ccc(F)cc1)oc1ccccc12	66.0*	-2.2	-2.3	-3.8	10.8*	0.6	2.9
Cc1ccc(C(=O)NCCc2cc3ccc(C)c(C)c3[nH]c2=O)cc1[N+](=O)[O-]	5.4	0.0	1.7	7.1	9.6*	0.7	2.8
CC1(C(=O)NS(=O)(=O)c2cccc(Cl)c2)CCN1C(=O)c1ccccc1CCc1ccccc1 (stereo not drawn)	·	5.7	-0.7	7.0	-0.1	·	·
CN(C)S(=O)(=O)c1ccc2nc(NC(=O)c3cccs3)sc2c1	5.8	-2.5	3.3	3.9	-3.3	·	·
CSc1ccccc1OCc1cc(C(=O)NC2CCc3ccccc32)no1 (stereo not drawn)	12.3	-3.4	-1.7	-7.1	64.2*	9.5*	7.7
COc1ccc(C(C)=O)cc1COC(=O)c1ccc(OCc2c(C)noc2C)cc1	-4.4	-4.8	-1.1	0.8	15.7*	9.2*	3.1
CN(Cc1ccc(Cl)cc1)C(=O)c1ccc2ccccc2n1	8.6	-3.3	2.6	0.1	0.4	·	·
COc1ccc(-c2sc3ccc(N4CCOCC4)cc3c2C#CC2(O)CCCCC2)cc1	33.0	-6.5	0.0	5.8	31.9*	45.2*	10.9
COc1ccc(C(C)=O)cc1CSc1nc2ccccc2c(=O)n1-c1ccccc1	2.8	1.9	0.7	-24.0	15.6*	2.5	1.9
